Data reported in ChEMBL document CHEMBL1144143, “Phenolic glycosides from Dirca palustris” (J Nat Prod, 1999).
One block for each compound: values may come before it. Activity calls are given as the source filed them. The calls are words filed in the database; no cut-off is given here.

How the values were obtained:
[1] = Inhibition of insect cell COX2 at 200 ug/mL
Method in brief: (§1)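 COX-II was an insect cell lysate preparation, diluted in Tris at pH 7.0 to about 1.5 mg protein/mL. O2 uptake was measured at 37 °C by oxygen electrode. Mixture: 0.1 M Tris at pH 7.0, phenol, hemoglobin and 100 µmol arachidonic acid. Compound was added in DMSO, and the reaction was started by adding enzyme protein.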

[2] = Antioxidation activity assessed as inhibition of peroxidation of liposome at 60 ug/mL; assay type: physicochemical; details: artificial membrane
Method in brief: (§2)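 Fe2+-initiated peroxidation of large unilamellar liposomes made from 1-stearoyl-2-linoleoyl-phosphocholine with the fluorescent probe 3-[p-(6-phenyl)-1,3,5-hexatrienyl]phenylpropionic acid. Liposomes were extruded through a 100 nm membrane. The assay used Chelex-treated HEPES buffer at pH 7.0 with NaCl, at 23 °C, with test agent in DMSO. Reaction was started with 20 µM FeCl2 (final). Fluorescence (excitation 384 nm) was read every 3 min for 21 min. Positive controls were at 10 µM final.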

[3] = target: T1, Prostaglandin G/H synthase 1 (Ovis aries) (UniProt P05979); test: Inhibition of sheep COX1
T1 sequence (whole entry): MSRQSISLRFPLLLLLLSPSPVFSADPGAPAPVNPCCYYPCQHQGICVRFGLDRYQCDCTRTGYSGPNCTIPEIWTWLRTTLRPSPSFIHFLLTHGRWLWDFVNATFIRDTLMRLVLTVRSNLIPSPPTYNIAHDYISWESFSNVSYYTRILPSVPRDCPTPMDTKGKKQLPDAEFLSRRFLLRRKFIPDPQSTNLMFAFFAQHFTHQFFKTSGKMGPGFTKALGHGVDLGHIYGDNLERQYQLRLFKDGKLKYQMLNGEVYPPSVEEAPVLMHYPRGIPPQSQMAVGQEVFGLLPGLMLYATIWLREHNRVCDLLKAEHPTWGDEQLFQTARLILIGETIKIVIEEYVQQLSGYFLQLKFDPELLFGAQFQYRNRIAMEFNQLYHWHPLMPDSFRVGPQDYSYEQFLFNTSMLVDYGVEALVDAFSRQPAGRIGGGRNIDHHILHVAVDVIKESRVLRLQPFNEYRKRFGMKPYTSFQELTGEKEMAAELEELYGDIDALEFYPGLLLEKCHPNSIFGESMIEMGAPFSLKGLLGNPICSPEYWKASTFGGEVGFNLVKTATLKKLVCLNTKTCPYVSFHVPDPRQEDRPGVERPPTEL
Method in brief: (§3)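 COX-I. Initial rate of O2 uptake measured at 37 °C with an oxygen electrode. Mixture: 0.1 M Tris at pH 7.0, 1 mmol phenol, 85 µg hemoglobin and 100 µmol arachidonic acid. Compound was added in DMSO, with a DMSO-only control. Reaction was started with 5-25 µg microsomal protein. Results are expressed as % inhibition.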

[4] = Antioxidation activity assessed as inhibition of peroxidation of liposome at 2.20 ug/mL; assay type: physicochemical; details: artificial membrane; method in brief: as §2
[5] = Antioxidation activity assessed as inhibition of peroxidation of liposome at 1.66 ug/mL; assay type: physicochemical; details: artificial membrane; method in brief: as §2
[6] = target: T1, Prostaglandin G/H synthase 1 (Ovis aries); details: 2.52 ug/mL
[7] = target: T1, Prostaglandin G/H synthase 1 (Ovis aries); details: 180 ug/mL
[8] = Antioxidation activity assessed as inhibition of peroxidation of liposome at 4.31 ug/mL; assay type: physicochemical; details: artificial membrane; method in brief: as §2
[9] = Antioxidation activity assessed as inhibition of peroxidation of liposome at 1.80 ug/mL; assay type: physicochemical; details: artificial membrane
Method in brief: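 Large unilamellar liposomes (100 nm extrusion) of 1-stearoyl-2-linoleoyl phosphatidylcholine carrying a phenylhexatrienyl-phenylpropionic acid fluorescent probe, in Chelex-treated HEPES pH 7.0 with NaCl. Test compound added in DMSO. Peroxidation started with FeCl2 (20 µM Fe2+ final) at 23 °C. Fluorescence (excitation 384 nm) read every 3 min for 21 min; the fall in relative intensity gives the peroxidation rate.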

[10] = target: T1, Prostaglandin G/H synthase 1 (Ovis aries); test: Inhibition of sheep COX1 at 200 ug/mL; method in brief: as §3
[11] = target: T1, Prostaglandin G/H synthase 1 (Ovis aries); details: 2.06 ug/mL
[12] = target: T1, Prostaglandin G/H synthase 1 (Ovis aries); test: Inhibition of sheep COX1 at 125 ug/mL; method in brief: as §3
[13] = Inhibition of insect cell COX2 at 125 ug/mL; method in brief: as §1
[14] = Antioxidation activity assessed as inhibition of peroxidation of liposome; assay type: physicochemical; details: artificial membrane; method in brief: as §2

Activity [1]: inactive
inhibition (INH) [2]: 78%
Activity [3]: inactive
Compound: COc1ccc(-c2cc(=O)c3c(OC)cc(O[C@@H]4O[C@H](CO[C@H]5OC[C@@H](O)[C@H](O)[C@H]5O)[C@@H](O)[C@H](O)[C@H]4O)cc3o2)cc1

inhibition (INH) [4]: 81%
Compound: Cc1cc(C(C)(C)C)c(O)c(C(C)(C)C)c1 [BUTYLATED HYDROXYTOLUENE]

inhibition (INH) [5]: 90%
Compound: CC(C)(C)c1cc(O)ccc1O [E319]

inhibition [6]: 58%
Compound: COc1ccc2cc([C@H](C)C(=O)O)ccc2c1

inhibition [7]: 52.1%
Compound: CC(=O)Oc1ccccc1C(=O)O

inhibition (INH) [8]: 7%
Compound: VITAMIN E

Compound: COc1ccc(O)c(C(C)(C)C)c1.COc1ccc(O)cc1C(C)(C)C [BUTYLATED HYDROXYANISOLE]
inhibition (INH) [9]: 91%

inhibition [10]: 12.5%
Activity [1]: inactive
inhibition (INH) [2]: 71%
Compound: COc1cc(O[C@@H]2O[C@H](CO[C@H]3OC[C@@H](O)[C@H](O)[C@H]3O)[C@@H](O)[C@H](O)[C@H]2O)cc2oc(-c3ccc(O)cc3)cc(=O)c12

Activity [1]: inactive
inhibition (INH) [2]: 98%
Activity [3]: inactive
Compound: COc1ccc(-c2cc(=O)c3c(OC)cc(O[C@@H]4O[C@H](CO[C@H]5OC[C@@H](O)[C@H](O)[C@H]5O)[C@@H](O)[C@H](O)[C@H]4O)cc3o2)cc1OC

inhibition [11]: 53.3%
Compound: CC(C)Cc1ccc(C(C)C(=O)O)cc1 (configuration not stated)

Activity [1]: inactive
inhibition (INH) [2]: 67%
Activity [3]: inactive
Compound: COc1ccc(-c2cc(=O)c3c(OC)cc(O[C@@H]4O[C@H](CO[C@H]5O[C@H](C)[C@@H](O)[C@H](O)[C@H]5O)[C@@H](O)[C@H](O)[C@H]4O)cc3o2)cc1OC

inhibition [12]: 9.2%
Activity [13]: inactive
Activity [14]: Not Active
Compound: COc1cc(/C=C/CO)c(OC)c(O[C@@H]2O[C@H](CO)[C@@H](O)[C@H](O)[C@H]2O)c1
